Source: ChEMBL document CHEMBL1157465, “Design, synthesis, and biological evaluation of novel 3-aryl-4-(1H-indole-3yl)-1,5-dihydro-2H-pyrrole-2-ones as vascular endothelial growth factor receptor (VEGF-R) inhibitors” (J Med Chem, 2008)

How the values were obtained:
Homo sapiens [1] = species: Homo sapiens; test: Induction of apoptosis in HDMEC at 2.1 uM after 5 hrs; format: functional
Method in brief: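 Positive-control condition: HDMEC treated 5 h at 2.1 µM. Adherent cells plus supernatant stained for cleaved caspase-3 and analysed by FACS as percent apoptotic cells. Repeated three times.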

[2] = target: Insulin-like growth factor 1 receptor (Homo sapiens, UniProt P08069); test: Inhibition of human recombinant IGF1R
Insulin-like growth factor 1 receptor, sequence (P08069 31-736 limits assumed): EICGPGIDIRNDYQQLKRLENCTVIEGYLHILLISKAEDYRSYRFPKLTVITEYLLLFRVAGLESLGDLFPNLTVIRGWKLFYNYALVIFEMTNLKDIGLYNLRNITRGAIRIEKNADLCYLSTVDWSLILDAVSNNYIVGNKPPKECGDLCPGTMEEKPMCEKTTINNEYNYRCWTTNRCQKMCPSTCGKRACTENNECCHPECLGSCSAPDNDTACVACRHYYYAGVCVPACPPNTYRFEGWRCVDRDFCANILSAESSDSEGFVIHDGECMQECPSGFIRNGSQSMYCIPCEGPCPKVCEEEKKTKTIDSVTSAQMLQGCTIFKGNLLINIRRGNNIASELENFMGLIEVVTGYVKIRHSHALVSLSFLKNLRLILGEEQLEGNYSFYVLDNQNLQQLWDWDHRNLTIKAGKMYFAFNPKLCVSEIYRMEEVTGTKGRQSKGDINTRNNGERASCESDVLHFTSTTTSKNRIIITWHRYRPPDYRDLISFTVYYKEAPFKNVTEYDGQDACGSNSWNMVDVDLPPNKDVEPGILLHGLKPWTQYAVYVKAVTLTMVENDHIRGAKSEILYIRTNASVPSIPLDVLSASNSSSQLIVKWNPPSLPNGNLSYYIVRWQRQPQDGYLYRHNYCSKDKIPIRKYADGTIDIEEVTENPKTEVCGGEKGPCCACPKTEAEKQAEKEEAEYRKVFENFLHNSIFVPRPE
Insulin-like growth factor 1 receptor, sequence (P08069 741-1367 limits assumed): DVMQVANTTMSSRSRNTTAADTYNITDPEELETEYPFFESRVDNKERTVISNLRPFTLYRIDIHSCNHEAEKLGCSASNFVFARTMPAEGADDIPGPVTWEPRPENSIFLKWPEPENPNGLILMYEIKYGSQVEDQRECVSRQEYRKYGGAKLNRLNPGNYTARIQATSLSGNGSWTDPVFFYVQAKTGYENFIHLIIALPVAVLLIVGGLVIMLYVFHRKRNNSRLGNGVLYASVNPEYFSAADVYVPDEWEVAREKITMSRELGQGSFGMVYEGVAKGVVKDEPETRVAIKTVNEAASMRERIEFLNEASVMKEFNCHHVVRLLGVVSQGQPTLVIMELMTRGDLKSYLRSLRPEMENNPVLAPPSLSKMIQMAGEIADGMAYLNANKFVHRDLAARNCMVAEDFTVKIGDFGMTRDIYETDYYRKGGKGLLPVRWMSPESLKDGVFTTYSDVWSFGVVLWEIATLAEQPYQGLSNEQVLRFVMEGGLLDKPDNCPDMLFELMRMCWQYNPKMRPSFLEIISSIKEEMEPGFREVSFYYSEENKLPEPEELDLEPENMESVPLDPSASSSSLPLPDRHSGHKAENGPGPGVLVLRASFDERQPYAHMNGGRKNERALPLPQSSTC
Method in brief: (§1)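 Human kinases expressed in Sf9 cells via baculovirus as GST or His fusions and affinity purified. 33PanQinase assay in 60 mM HEPES-NaOH pH 7.5, 3 mM MgCl2, 3 mM MnCl2, 3 µM orthovanadate, 1.2 mM DTT, 1 µM [γ-33P]ATP, 1% DMSO; 30 °C, 80 min. Substrates: poly(Glu,Tyr) 4:1 for ERBB2, IGF1-R and SRC; poly(Ala,Glu,Lys,Tyr) 6:2:5:1 for FLT3. IC50 from 10 concentrations by scintillation counting.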

[3] = target: Epidermal growth factor receptor (Homo sapiens, UniProt P00533); test: Inhibition of human recombinant EGFR
Ephrin type-B receptor 4 = Ephrin type-B receptor 4 (Homo sapiens, UniProt P54760); test: Inhibition of human recombinant EPHB4
Method in brief: (§2)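 Recombinant human tyrosine kinases (EPHB4, TIE2, VEGF-R2, VEGF-R3), expressed in Sf9 insect cells as GST- or His-fusions, with poly(Glu,Tyr) 4:1 as substrate. Conditions: 1 µM [γ-33P]ATP, pH 7.5 HEPES buffer with Mg/Mn, DTT and vanadate, 30 °C for 80 min, 1% DMSO. Ten concentrations were tested and IC50 came from scintillation counting of incorporated 33P.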

[4] = target: Proto-oncogene tyrosine-protein kinase Src (Homo sapiens, UniProt P12931); test: Inhibition of human recombinant SRC; method in brief: as §1
Proto-oncogene tyrosine-protein kinase Src, sequence (P12931 2-536 limits assumed): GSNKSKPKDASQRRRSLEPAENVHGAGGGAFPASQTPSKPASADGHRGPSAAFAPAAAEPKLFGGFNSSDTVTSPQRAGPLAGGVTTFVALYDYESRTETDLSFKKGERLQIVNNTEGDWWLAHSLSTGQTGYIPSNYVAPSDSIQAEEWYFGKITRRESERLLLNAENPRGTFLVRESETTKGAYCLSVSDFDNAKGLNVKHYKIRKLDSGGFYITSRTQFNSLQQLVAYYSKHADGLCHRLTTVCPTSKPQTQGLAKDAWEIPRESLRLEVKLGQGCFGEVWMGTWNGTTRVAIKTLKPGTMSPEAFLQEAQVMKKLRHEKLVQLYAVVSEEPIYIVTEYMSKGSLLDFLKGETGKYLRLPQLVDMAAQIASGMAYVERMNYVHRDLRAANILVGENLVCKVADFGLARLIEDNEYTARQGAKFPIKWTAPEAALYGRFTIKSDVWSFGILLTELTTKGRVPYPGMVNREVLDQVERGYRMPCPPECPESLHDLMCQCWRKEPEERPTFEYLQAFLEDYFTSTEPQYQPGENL

[5] = target: Vascular endothelial growth factor receptor 2 (Homo sapiens, UniProt P35968); test: Inhibition of human recombinant VEGFR2; method in brief: as §2
Vascular endothelial growth factor receptor 2, sequence (P35968 whole entry): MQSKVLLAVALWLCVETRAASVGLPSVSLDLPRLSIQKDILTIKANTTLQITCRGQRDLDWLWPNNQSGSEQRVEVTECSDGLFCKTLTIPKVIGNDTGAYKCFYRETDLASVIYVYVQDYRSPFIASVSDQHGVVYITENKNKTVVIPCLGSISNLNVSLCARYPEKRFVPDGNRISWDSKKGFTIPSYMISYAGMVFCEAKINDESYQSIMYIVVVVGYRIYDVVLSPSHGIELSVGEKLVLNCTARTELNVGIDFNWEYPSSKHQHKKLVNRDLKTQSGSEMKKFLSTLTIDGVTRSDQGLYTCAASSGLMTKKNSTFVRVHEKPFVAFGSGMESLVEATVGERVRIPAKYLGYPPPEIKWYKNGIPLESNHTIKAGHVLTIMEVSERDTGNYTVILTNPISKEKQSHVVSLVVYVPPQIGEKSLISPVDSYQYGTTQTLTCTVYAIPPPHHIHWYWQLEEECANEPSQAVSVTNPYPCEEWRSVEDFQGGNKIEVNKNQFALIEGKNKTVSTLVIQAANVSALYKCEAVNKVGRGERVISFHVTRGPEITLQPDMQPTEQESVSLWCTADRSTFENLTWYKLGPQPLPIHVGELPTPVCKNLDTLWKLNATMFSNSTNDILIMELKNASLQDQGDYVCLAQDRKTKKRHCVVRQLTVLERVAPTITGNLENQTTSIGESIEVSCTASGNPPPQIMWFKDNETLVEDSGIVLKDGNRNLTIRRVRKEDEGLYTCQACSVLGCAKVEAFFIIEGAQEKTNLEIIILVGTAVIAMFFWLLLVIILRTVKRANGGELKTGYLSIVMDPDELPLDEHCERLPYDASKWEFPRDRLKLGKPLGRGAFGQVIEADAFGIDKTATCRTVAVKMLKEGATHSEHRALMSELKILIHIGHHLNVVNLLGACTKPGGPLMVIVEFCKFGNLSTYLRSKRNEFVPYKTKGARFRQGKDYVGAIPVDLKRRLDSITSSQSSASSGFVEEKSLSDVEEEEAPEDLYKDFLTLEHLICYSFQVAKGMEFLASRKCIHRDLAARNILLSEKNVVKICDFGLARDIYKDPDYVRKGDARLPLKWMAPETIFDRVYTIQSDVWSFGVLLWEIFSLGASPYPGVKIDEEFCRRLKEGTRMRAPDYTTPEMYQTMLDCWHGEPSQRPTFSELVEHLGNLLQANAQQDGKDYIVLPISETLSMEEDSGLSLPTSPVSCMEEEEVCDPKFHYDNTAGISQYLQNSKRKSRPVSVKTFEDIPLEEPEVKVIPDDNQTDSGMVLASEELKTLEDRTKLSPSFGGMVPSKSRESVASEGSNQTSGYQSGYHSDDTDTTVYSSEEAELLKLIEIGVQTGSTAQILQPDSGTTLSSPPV

[6] = target: Vascular endothelial growth factor receptor 3 (Homo sapiens, UniProt P35916); test: Inhibition of human recombinant VEGFR3; method in brief: as §2
[7] = target: T1, Receptor-type tyrosine-protein kinase FLT3 (Homo sapiens, UniProt P36888); test: Inhibition of human recombinant FLT3; method in brief: as §1
T1 sequence (P36888 whole entry): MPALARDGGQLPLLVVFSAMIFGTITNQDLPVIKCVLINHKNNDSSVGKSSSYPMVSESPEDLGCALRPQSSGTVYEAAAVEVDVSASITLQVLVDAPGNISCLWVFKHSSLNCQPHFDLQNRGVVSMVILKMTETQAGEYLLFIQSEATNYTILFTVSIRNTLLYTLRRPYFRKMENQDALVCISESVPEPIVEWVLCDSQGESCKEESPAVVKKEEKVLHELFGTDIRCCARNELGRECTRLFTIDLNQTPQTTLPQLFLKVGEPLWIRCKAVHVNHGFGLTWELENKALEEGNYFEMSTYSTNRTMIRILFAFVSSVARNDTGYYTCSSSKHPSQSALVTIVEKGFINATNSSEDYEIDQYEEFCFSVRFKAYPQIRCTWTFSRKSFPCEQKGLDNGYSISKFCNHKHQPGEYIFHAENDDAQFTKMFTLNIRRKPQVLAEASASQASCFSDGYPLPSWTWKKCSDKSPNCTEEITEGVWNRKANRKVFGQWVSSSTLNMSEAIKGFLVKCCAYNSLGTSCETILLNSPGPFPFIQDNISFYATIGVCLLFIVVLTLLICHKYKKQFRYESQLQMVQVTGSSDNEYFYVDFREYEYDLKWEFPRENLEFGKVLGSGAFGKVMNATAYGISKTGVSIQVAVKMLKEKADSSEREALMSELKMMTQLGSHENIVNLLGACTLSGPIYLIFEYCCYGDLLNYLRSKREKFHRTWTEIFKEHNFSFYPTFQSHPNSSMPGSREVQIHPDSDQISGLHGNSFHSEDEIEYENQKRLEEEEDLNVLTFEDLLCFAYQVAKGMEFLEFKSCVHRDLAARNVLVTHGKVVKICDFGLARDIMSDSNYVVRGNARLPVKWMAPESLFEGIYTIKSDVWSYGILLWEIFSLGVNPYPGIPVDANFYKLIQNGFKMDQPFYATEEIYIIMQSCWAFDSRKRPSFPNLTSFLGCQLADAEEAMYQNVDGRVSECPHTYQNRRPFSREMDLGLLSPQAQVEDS

Angiopoietin-1 receptor = Angiopoietin-1 receptor (Homo sapiens, UniProt Q02763); test: Inhibition of human recombinant TIE2; method in brief: as §2
Angiopoietin-1 receptor, sequence (Q02763 whole entry): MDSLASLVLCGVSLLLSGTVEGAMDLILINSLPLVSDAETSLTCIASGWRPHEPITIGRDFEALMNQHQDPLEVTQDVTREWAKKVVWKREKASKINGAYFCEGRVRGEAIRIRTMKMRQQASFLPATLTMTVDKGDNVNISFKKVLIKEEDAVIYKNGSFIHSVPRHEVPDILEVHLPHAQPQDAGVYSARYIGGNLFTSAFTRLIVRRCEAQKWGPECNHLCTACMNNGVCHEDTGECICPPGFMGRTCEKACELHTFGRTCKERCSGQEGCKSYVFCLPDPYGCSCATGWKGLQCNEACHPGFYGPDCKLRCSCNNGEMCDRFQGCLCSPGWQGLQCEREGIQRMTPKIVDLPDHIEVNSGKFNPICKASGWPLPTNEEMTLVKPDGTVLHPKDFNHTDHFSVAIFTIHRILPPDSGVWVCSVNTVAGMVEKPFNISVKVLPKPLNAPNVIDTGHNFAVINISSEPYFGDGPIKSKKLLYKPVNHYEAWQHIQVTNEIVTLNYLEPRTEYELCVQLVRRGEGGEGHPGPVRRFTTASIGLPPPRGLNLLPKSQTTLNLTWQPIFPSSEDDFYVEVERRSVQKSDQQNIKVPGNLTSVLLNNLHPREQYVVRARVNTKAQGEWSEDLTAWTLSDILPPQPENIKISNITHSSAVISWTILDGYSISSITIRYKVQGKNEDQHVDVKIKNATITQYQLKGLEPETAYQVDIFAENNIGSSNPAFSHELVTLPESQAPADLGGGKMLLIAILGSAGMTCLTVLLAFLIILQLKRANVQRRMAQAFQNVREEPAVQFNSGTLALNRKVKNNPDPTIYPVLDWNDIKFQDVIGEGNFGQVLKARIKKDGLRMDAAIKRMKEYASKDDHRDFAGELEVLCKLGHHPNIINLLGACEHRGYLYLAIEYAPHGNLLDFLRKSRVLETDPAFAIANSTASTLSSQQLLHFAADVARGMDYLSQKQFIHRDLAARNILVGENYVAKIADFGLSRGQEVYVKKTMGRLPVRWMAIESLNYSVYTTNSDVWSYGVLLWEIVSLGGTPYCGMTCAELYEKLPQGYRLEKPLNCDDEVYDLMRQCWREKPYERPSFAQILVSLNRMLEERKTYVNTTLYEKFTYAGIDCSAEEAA

Homo sapiens [8] = species: Homo sapiens; test: Antiangiogenic activity in VEGF-induced HLMEC assessed as sprouts per bead at 1.3 uM after 24 hrs by sprouting assay; format: functional
Method in brief: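 HLMEC seeded on cytodex-3 microcarrier beads and embedded in 3D fibrinogen gel with 20 ng/mL VEGF plus compound at a final 1.3 or 2.6 µM (from 1 mM DMSO stock). Gel polymerised with 0.65 U/mL thrombin and overlaid with MCDB131, 5% FCS, 5% human serum and 200 U/mL Trasylol. Negative control: gel without growth factors. After 24 h, fixed in 1% PFA; sprouts per 50 beads counted microscopically. Triplicates per condition, n = 9 experiments.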

[9] = target: Receptor tyrosine-protein kinase erbB-2 (Homo sapiens, UniProt P04626); test: Inhibition of human recombinant ERBB2; method in brief: as §1
[10] = target: Casein kinase II subunit alpha (Homo sapiens, UniProt P68400); test: Inhibition of human recombinant CK2A1
Casein kinase II subunit alpha, sequence (P68400 whole entry, the tested form may be a part): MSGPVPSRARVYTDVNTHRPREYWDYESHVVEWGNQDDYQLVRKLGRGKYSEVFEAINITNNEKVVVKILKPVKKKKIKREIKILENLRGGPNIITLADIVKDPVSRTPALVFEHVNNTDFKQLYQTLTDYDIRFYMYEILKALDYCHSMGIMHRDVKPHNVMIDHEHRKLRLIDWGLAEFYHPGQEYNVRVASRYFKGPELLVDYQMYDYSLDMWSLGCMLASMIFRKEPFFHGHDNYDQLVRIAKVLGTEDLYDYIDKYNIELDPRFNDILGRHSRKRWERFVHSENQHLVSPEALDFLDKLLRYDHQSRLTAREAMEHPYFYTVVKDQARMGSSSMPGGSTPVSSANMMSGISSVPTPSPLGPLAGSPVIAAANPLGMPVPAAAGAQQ
Method in brief: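 Human kinases expressed in Sf9 cells by baculovirus as GST or His fusions and affinity purified. Radiometric 33PanQinase assay: 60 mM HEPES-NaOH pH 7.5, 3 mM MgCl2, 3 mM MnCl2, 3 µM orthovanadate, 1.2 mM DTT, 1 µM [γ-33P]ATP, 50-400 ng enzyme, 1% DMSO; 30 °C, 80 min. Substrates: B-Raf-VE, MEK1 KM; CDK2/CycA, histone H1; CK2-A1, casein; COT, autophosphorylation. IC50 from 10 concentrations; 33Pi incorporation by scintillation.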

IC50 [2]	IC50 [3]	IC50 (Ephrin type-B receptor 4)	IC50 [4]	IC50 [5]	IC50 [6]	IC50 [7]	IC50 (Angiopoietin-1 receptor)	IC50 [9]	IC50 [10]	SMILES	Activity (Homo sapiens [1])	inhibition (Homo sapiens [8])
										CN[C@@H]1C[C@H]2O[C@@](C)([C@@H]1OC)n1c3ccccc3c3c4c(c5c6ccccc6n2c5c31)C(=O)NC4	63.9%	
8.7 µM	22 µM	44 µM	4.5 µM	3.1 µM	5.6 µM	34 µM	26 µM			COc1cc(C2=C(c3cn(COCC[Si](C)(C)C)c4ccccc34)CNC2=O)cc(OC)c1OC		30%
18 µM			9.1 µM	1.6 µM	1.7 µM	36 µM	11 µM	36 µM	> 50 µM	COc1cc(C2=C(c3cn(COCc4ccccc4)c4ccccc34)CNC2=O)cc(OC)c1OC		
